Source: ChEMBL document CHEMBL1154160, “Synthesis, antiviral activity, and stability of nucleoside analogs containing tricyclic bases” (Eur J Med Chem, 2009)

Legend:
Hepatitis C virus = assay: Antiviral activity against HCV in human Huh7 cells by RNA replicon assay; assay type: functional, organism-based, Hepacivirus hominis; settings: Huh-7
PBMC = assay: (§1) Cytotoxicity against human PBMC cells; assay type: cell-based; settings: pbmc
CCRF-CEM = assay: (§2) Cytotoxicity against human CEM cells; assay type: cell-based; settings: ccrf-cem
Vero = assay: (§3) Cytotoxicity against african green monkey Vero cells; assay type: cell-based; settings: chlorocebus sabaeus, vero
[1] = system: Human immunodeficiency virus; assay: Antiviral activity against HIV in human PBM cells; settings: Human immunodeficiency virus 1, PBMC
[2] = Stability in water assessed as half life; assay type: physicochemical; settings: buffer
Procedure, shortened: (§4)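 Analogs were diluted from a freshly made stock into water and into methanol, with one half held at room temperature and the other at 4°C. Samples were injected at intervals: every 15 min for 2 hr, then hourly, daily and weekly. LC-MS/MS used a C18 column at 30°C with a formate pH 3 (or water)/methanol gradient, ESI-positive SRM. Released guanine-analog was quantified against 10–1000 nM standard curves.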

[3] = Stability in methanol assessed as 3'-azido-3'-deoxyguanosine levels after 72 hrs; assay type: physicochemical; procedure, shortened: as §4
Human alphaherpesvirus 1 = assay: Antiviral activity against HSV1 F in african green monkey Vero cells by plaque reduction assay; assay type: functional, organism-based; settings: Human alphaherpesvirus 1, strain F
[4] = as §1; assay type: cell-based; settings: PBMC cells
[5] = as §2; assay type: cell-based, CCRF-CEM; settings: CEM (CCRF-CEM) cells
[6] = as §3; assay type: cell-based; settings: chlorocebus sabaeus, Vero cells

Structure (SMILES)	EC50 (Hepatitis C virus) [µM]	EC90 (Hepatitis C virus) [µM]	CC50 (PBMC) [µM]	CC50 (CCRF-CEM) [µM]	CC50 (Vero) [µM]	EC50 [1] [µM]	EC90 [1] [µM]	t1/2 [2] [min]	Activity [3] [%]	EC50 (Human alphaherpesvirus 1) [µM]	EC90 (Human alphaherpesvirus 1) [µM]	CC50 [4] [µM]	CC50 [5] [µM]	CC50 [6] [µM]
O=c1c2ncn([C@H]3CO[C@@H](CO)O3)c2nc2[nH]c(-c3cccs3)cn12	> 10	> 10	> 100	> 100	> 100	3	16							
COc1ccc(-c2cn3c(=O)c4ncn([C@H]5C[C@H](N=[N+]=[N-])[C@@H](CO)O5)c4nc3[nH]2)cc1	> 10	> 10	56.7	13.5	> 100	1.3	7							
C[C@@]1(O)[C@H](O)[C@@H](CO)O[C@H]1n1cnc2c(=O)n3cc(-c4cccs4)[nH]c3nc21	6.9	25.6	> 100	> 100	44.3	> 100	> 100							
O=c1c2ncn([C@H]3CO[C@@H](CO)O3)c2nc2[nH]c(-c3ccc(F)cc3)cn12	> 10	> 10	> 100	> 100	> 100	43.5	> 100							
Cc1ccc(-c2cn3c(=O)c4ncn([C@H]5C=C[C@@H](CO)C5)c4nc3[nH]2)cc1	> 10	> 10	> 100	> 100	> 100	5	30.1							
[N-]=[N+]=Nc1ccc(-c2cn3c(=O)c4ncn([C@H]5CO[C@@H](CO)O5)c4nc3[nH]2)cc1	> 10	> 10	> 100	> 100	> 100	2.6	11.4							
O=c1c2ncn([C@H]3CO[C@@H](CO)O3)c2nc2[nH]c(-c3ccccc3)cn12	> 10	> 10	> 100	> 100	> 100	7.1	43.5							
CCN(CC)c1ccc(-c2cn3c(=O)c4ncn([C@H]5CO[C@@H](CO)O5)c4nc3[nH]2)cc1	> 10	> 10	> 100	80.8	63	0.25	1.25							
N#Cc1ccc(-c2cn3c(=O)c4ncn([C@H]5CO[C@@H](CO)O5)c4nc3[nH]2)cc1	> 10	> 10	> 100	> 100	> 100	69.3	> 100							
[N-]=[N+]=N[C@H]1C[C@H](n2cnc3c(=O)n4cc(-c5ccccc5)[nH]c4nc32)O[C@@H]1CO	> 10	> 10	69.6	21.8	> 100	8.4	94.1							
CCc1cn2c(=O)c3ncn([C@H]4CO[C@@H](CO)O4)c3nc2[nH]1	> 10	> 10	> 100	> 100	> 100	31.5	> 100							
O=c1c2ncn([C@H]3CO[C@@H](CO)O3)c2nc2[nH]c(-c3ccsc3)cn12	> 10	> 10	> 100	> 100	> 100	0.91	6.6							
O=c1c2ncn([C@H]3C=C[C@@H](CO)C3)c2nc2[nH]c(-c3ccc(Br)cc3)cn12	> 10	> 10	> 100	> 100	> 100	12.3	43.2							
O=c1c2ncn([C@H]3CO[C@@H](CO)O3)c2nc2[nH]c(-c3ccc(F)cc3F)cn12	> 10	> 10	> 100	> 100	> 100	14.7	51.8							
CCN(CC)c1ccc(-c2cn3c(=O)c4ncn([C@H]5C=C[C@@H](CO)C5)c4nc3[nH]2)cc1	> 10	> 10	> 100	> 100	> 100	0.13	0.65							
O=c1c2ncn([C@H]3C=C[C@@H](CO)C3)c2nc2[nH]c(-c3cccs3)cn12	> 10	> 10	> 100	> 100	> 100	0.64	7.1							
COc1ccc(-c2cn3c(=O)c4ncn([C@H]5C=C[C@@H](CO)C5)c4nc3[nH]2)cc1	> 10	> 10	> 100	> 100	> 100	0.62	4.9							
O=c1c2ncn([C@H]3CO[C@@H](CO)O3)c2nc2[nH]c(-c3ccc(Cl)cc3)cn12	> 10	> 10	> 100	> 100	> 100	> 100	> 100							

Structure (SMILES)	EC50 (Hepatitis C virus) [µM]	EC90 (Hepatitis C virus) [µM]	CC50 (PBMC) [µM]	CC50 (CCRF-CEM) [µM]	CC50 (Vero) [µM]	EC50 [1] [µM]	EC90 [1] [µM]	t1/2 [2] [min]	Activity [3] [%]	EC50 (Human alphaherpesvirus 1) [µM]	EC90 (Human alphaherpesvirus 1) [µM]	CC50 [4] [µM]	CC50 [5] [µM]	CC50 [6] [µM]
CN(C)c1ccc(-c2cn3c(=O)c4ncn([C@H]5C=C[C@@H](CO)C5)c4nc3[nH]2)cc1	> 10	> 10	24	> 100	> 100	0.11	0.47							
Nc1nc2c(ncn2[C@H]2C=C[C@@H](CO)C2)c(=O)[nH]1 [CARBOVIR]	> 10	> 10	7	> 100	> 100	0.043	0.29							
CN(C)c1ccc(-c2cn3c(=O)c4ncn([C@H]5C[C@H](N=[N+]=[N-])[C@@H](CO)O5)c4nc3[nH]2)cc1	> 10	> 10	> 100	74.6	> 100	0.14	0.54							
C[C@@]1(O)[C@H](O)[C@@H](CO)O[C@H]1n1cnc2c(=O)n3cc(-c4ccsc4)[nH]c3nc21	≥ 10	> 10	> 100	> 100	> 100	> 100	> 100							
COc1cccc(-c2cn3c(=O)c4ncn([C@H]5CO[C@@H](CO)O5)c4nc3[nH]2)c1	> 10	> 10	> 100	> 100	> 100	20.7	89.6							
COc1ccc(-c2cn3c(=O)c4ncn([C@H]5CO[C@@H](CO)O5)c4nc3[nH]2)cc1	> 10	> 10	> 100	> 100	> 100	3.45	23.9							
CCN(CC)c1ccc(-c2cn3c(=O)c4ncn([C@H]5C[C@H](N=[N+]=[N-])[C@@H](CO)O5)c4nc3[nH]2)cc1	> 10	> 10	> 100	14.1	72.8	0.04	0.34	25	1					
COc1ccccc1-c1cn2c(=O)c3ncn([C@H]4CO[C@@H](CO)O4)c3nc2[nH]1	> 10	> 10	> 100	> 100	> 100	8.5	26.8							
CN(C)c1ccc(-c2cn3c(=O)c4ncn([C@@H]5O[C@H](CO)[C@@H](O)[C@@]5(C)O)c4nc3[nH]2)cc1				> 100	> 100									
O=c1c2ncn([C@H]3C=C[C@@H](CO)C3)c2nc2[nH]c(-c3ccsc3)cn12	> 10	> 10	> 100	> 100	> 100	2.6	15.5							
Nc1nc2c(ncn2[C@H]2CO[C@@H](CO)O2)c(=O)[nH]1	> 10	> 10	> 100	> 100	> 100	0.51	2.4							
CN(C)c1ccc(-c2cn3c(=O)c4ncn([C@H]5CO[C@@H](CO)O5)c4nc3[nH]2)cc1	> 10	> 10	> 100	> 100	> 100	0.61	1.5							
COc1ccc(-c2cn3c(O)c4ncn(COCCO)c4nc3n2)cc1										12.2	23.7			
CCc1cn2c(=O)c3ncn([C@@H]4O[C@H](CO)[C@@H](O)[C@@]4(C)O)c3nc2[nH]1	> 10	> 10				> 100	> 100					> 100	> 100	> 100
COc1ccc(-c2cn3c(=O)c4ncn([C@@H]5O[C@H](CO)[C@@H](O)[C@@]5(C)O)c4nc3[nH]2)cc1	≥ 10	> 10	> 100	> 100	> 100	> 100	> 100							
C[C@@]1(O)[C@H](O)[C@@H](CO)O[C@H]1n1cnc2c(=O)[nH]c(N)nc21 [2'-B-METHYL-GUANOSINE]	2.3	7.8				> 100	> 100					> 100	> 100	> 100
Cc1ccc(-c2cn3c(=O)c4ncn([C@H]5CO[C@@H](CO)O5)c4nc3[nH]2)cc1	> 10	> 10	> 100	> 100	> 100	4.9	23.9							
